The source of these data is ChEMBL document CHEMBL1800057, “Discovery of dual inducible/neuronal nitric oxide synthase (iNOS/nNOS) inhibitor development candidate 4-((2-cyclobutyl-1H-imidazo[4,5-b]pyrazin-1-yl)methyl)-7,8-difluoroquinolin-2(1H)-one (KD7332) part 2: identification of a novel, potent, and selective series of benzimidazole-quinolinone …” (J Med Chem, 2010).

Active and inactive are the calls of the source.

Data set [1] concerns Mus musculus. In words: Antiallodynic activity against von Frey hair mechanically stimulated neuropathic pain in mouse Chung model of neuropathic pain assessed as attenuation of tactile allodynia at 30 mg/kg, po bid for 4 days. The format is functional, organism-based. More on the design: dose 30 mg/kg. A digest of the protocol:
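Spinal nerve ligation in mice under isoflurane (5% induction, 2-3% maintenance). Von Frey filaments pressed on the paw for up to 10 s. 50% withdrawal threshold derived by Dixon's up-down method. Only mice with baseline thresholds of ~0.2-0.3 g between 5 and 10 days post-surgery were included. Dosing was oral.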

Data set [2] in a line: Plasma clearance in rhesus monkey at 3 mg/kg, iv and 10 mg/kg, po. The format is ADME, organism-based, Macaca mulatta. A digest of the protocol: (§1)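 Rhesus pharmacokinetics: 3 mg/kg iv and 10 mg/kg po, HCl salt. Clp, t1/2, Vdss, Cmax, AUC, oral t1/2 and %F reported.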
The nature of data set [3]: Half life in rhesus monkey at 3 mg/kg, iv and 10 mg/kg, po. The settings on record: in vivo. It is filed as ADME, organism-based, Macaca mulatta. In short, it runs like this: as §1
A short description of data set [4]: Volume of distribution at steady state in rhesus monkey at 3 mg/kg, iv and 10 mg/kg, po. It is filed as ADME, organism-based, Macaca mulatta. The settings on record: in vivo, read-out: Vdss. A digest of the protocol:
as §1

The nature of data set [5]: Cmax in rhesus monkey at 3 mg/kg, iv and 10 mg/kg, po. It is filed as ADME, organism-based, Macaca mulatta. The settings on record: in vivo. In short, it runs like this:
as §1

The nature of data set [6]: AUC in rhesus monkey at 3 mg/kg, iv and 10 mg/kg, po. It is filed as ADME, organism-based, Macaca mulatta. The settings on record: plasma. In short, it runs like this: as §1
Data set [7] in a line: Half life in rhesus monkey at 10 mg/kg, po. It is filed as ADME, organism-based, Macaca mulatta. More on the design: dose 10 mg/kg, route oral. Particulars: in vivo.
Data set [8] can be described thus: Bioavailability in rhesus monkey at 3 mg/kg, iv and 10 mg/kg, po. It is filed as ADME, organism-based, Macaca mulatta. Particulars: in vivo. In short, it runs like this:
as §1

The nature of data set [9]: Plasma clearance in mouse at 3 mg/kg, iv and 10 mg/kg, po. It is filed as ADME, organism-based.
Data set [10] can be described thus: Volume of distribution at steady state in mouse at 3 mg/kg, iv and 10 mg/kg, po. The format is ADME, organism-based. The settings on record: in vivo, read-out: Vdss.
Data set [11] in a line: Cmax in mouse at 3 mg/kg, iv and 10 mg/kg, po. Particulars: in vivo. It is filed as ADME, organism-based.
The nature of data set [12]: AUC in mouse at 3 mg/kg, iv and 10 mg/kg, po. The format is ADME, organism-based. The settings on record: plasma.
A short description of data set [13]: Half life in mouse at 10 mg/kg, po. The format is ADME, organism-based. More on the design: dose 10 mg/kg, route oral. The settings on record: in vivo.
Data set [14] can be described thus: Oral bioavailability in mouse at 10 mg/kg. The format is ADME, organism-based. The settings on record: in vivo.
For data set [15], the target named is Nitric oxide synthase, inducible (Homo sapiens, UniProt P35228). As to the kind of experiment: Inhibition of human iNOS expressed in HEK293 cells assessed as inhibition of nitric oxide production after 18 hrs using 2,3-diaminonaphthalene by fluorescence assay. It is filed as cell-based. A digest of the protocol: (§2)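 HEK293 cells grown to ~70% confluence in DMEM/10% FBS with pen/strep, transiently transfected with 10 μg human or murine iNOS plasmid plus Fugene 6 for 4 h at 37 °C, 10% CO2. Cells replated at 5e5 cells/mL and dosed with compound at once; 1400W (100 μM final) as positive control. After 18 h, DAN (10 μg/mL final) in HCl (0.1 N final) added for 20 min at room temperature. Fluorescence read after NaOH (0.12 N final).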
Nitric oxide synthase, inducible (Homo sapiens, UniProt P35228), sequence (P35228 whole entry): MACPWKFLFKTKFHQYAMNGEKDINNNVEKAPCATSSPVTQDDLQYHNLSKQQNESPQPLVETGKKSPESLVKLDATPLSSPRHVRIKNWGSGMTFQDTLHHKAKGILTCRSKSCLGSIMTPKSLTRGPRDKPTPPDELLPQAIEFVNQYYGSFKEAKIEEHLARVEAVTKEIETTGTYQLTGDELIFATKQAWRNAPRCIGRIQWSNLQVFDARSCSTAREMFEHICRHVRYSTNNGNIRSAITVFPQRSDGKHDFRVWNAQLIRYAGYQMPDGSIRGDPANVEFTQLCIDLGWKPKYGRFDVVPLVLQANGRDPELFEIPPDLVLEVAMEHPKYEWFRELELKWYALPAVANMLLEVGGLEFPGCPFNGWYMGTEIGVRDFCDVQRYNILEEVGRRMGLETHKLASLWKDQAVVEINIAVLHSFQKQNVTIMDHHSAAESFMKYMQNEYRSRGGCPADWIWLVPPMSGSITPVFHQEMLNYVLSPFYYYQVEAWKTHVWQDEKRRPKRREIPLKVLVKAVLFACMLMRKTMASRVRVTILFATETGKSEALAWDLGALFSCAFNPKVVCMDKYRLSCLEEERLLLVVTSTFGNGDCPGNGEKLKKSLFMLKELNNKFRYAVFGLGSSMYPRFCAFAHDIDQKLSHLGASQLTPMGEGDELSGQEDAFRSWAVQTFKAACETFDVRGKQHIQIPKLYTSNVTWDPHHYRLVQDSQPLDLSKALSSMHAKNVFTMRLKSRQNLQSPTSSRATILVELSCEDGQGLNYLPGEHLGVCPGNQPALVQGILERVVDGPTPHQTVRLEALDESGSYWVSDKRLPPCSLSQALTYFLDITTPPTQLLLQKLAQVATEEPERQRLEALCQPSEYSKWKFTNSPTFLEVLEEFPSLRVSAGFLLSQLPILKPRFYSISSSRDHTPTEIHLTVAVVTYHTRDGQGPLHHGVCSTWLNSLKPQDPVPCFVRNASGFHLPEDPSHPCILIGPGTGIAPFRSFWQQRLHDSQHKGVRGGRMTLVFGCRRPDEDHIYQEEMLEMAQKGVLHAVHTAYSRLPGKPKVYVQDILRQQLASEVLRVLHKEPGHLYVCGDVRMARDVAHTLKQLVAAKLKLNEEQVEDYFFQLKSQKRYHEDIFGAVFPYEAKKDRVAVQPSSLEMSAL

Data set [16] addresses Nitric oxide synthase 1 (Homo sapiens, UniProt P29475). In words: Inhibition of human nNOS expressed in HEK293 cells assessed as inhibition ionomycin induced nitric oxide production incubated for 24 hrs measured after 18 hrs of ionomycin challenge using 2,3-diaminonaphthalene by fluorescence assay. It is filed as cell-based. A digest of the protocol:
(§3)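 HEK293 cells transfected for 4 h at 37 °C with human nNOS (10 μg) or human eNOS (15 μg) plasmid (Fugene 6, 3:1). Cells replated at 5e5 cells/mL and dosed with compound at once; SEITU (100 μM final) as positive control. After 24 h, cells activated with A23187 (83 nM final) for eNOS or ionomycin (30 μM final) for nNOS. NO read 18 h later as nitrite-DAN fluorescence.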

The target in data set [17] is T1, Nitric oxide synthase 3 (Homo sapiens, UniProt P29474).
T1 sequence (P29474 whole entry): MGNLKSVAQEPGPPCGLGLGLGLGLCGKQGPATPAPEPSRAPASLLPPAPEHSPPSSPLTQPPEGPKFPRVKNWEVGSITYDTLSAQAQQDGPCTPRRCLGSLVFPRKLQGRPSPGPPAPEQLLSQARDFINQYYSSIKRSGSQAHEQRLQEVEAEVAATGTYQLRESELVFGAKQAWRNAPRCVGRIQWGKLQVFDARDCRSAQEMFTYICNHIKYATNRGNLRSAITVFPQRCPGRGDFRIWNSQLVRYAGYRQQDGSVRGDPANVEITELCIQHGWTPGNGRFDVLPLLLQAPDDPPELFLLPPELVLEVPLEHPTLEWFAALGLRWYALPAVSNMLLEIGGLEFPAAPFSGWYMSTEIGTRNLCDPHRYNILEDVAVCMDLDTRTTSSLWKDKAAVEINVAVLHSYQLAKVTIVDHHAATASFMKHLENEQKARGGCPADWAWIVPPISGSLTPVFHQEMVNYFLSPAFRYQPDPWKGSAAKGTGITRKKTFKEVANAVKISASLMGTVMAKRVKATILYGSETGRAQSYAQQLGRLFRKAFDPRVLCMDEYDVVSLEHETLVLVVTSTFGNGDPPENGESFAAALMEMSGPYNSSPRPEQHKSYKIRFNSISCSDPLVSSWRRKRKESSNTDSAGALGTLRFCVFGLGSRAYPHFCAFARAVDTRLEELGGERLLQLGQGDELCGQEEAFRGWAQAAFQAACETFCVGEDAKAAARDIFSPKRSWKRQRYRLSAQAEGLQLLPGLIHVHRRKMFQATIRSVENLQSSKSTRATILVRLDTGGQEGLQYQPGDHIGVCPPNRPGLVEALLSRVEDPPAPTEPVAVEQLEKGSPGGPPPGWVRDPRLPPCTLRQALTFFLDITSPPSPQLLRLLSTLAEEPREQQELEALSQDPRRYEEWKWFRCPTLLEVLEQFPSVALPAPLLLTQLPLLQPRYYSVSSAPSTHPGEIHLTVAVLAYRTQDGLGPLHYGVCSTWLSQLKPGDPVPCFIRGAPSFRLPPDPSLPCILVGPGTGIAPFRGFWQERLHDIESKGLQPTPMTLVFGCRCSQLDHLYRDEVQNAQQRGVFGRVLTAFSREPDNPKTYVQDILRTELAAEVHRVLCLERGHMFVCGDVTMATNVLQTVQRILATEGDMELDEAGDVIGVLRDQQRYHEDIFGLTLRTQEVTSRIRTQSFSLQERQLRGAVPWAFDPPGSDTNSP
In words: Inhibition of human eNOS expressed in HEK293 cells assessed as inhibition A23187 induced nitric oxide production incubated for 24 hrs measured after 18 hrs of […] challenge using 2,3-diaminonaphthalene by fluorescence assay. It is filed as cell-based. In short, it runs like this:
as §3

The test system of data set [18] is Liver. As to the kind of experiment: Half life in mouse liver microsomes assessed as formation of oxidation product and glucuronide conjugate. The format is ADME, Microsome. In short, it runs like this:
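Mouse liver microsomes run under combined phase I oxidation and phase II glucuronide conjugation; half-life reported in minutes.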
In general terms: Microsomes from liver hold many membrane-bound enzymes, among them those of drug oxidation.

Data set [19] is filed under the species Homo sapiens. As to the kind of experiment: Ratio of IC50 for human eNOS to EC50 for human iNOS.
Data set [20] is filed under the species Homo sapiens. In words: Ratio of IC50 for human nNOS to EC50 for human iNOS.
For data set [21], the target named is T2, Nitric oxide synthase, inducible (Mus musculus, UniProt P29477).
T2 sequence (P29477 whole entry): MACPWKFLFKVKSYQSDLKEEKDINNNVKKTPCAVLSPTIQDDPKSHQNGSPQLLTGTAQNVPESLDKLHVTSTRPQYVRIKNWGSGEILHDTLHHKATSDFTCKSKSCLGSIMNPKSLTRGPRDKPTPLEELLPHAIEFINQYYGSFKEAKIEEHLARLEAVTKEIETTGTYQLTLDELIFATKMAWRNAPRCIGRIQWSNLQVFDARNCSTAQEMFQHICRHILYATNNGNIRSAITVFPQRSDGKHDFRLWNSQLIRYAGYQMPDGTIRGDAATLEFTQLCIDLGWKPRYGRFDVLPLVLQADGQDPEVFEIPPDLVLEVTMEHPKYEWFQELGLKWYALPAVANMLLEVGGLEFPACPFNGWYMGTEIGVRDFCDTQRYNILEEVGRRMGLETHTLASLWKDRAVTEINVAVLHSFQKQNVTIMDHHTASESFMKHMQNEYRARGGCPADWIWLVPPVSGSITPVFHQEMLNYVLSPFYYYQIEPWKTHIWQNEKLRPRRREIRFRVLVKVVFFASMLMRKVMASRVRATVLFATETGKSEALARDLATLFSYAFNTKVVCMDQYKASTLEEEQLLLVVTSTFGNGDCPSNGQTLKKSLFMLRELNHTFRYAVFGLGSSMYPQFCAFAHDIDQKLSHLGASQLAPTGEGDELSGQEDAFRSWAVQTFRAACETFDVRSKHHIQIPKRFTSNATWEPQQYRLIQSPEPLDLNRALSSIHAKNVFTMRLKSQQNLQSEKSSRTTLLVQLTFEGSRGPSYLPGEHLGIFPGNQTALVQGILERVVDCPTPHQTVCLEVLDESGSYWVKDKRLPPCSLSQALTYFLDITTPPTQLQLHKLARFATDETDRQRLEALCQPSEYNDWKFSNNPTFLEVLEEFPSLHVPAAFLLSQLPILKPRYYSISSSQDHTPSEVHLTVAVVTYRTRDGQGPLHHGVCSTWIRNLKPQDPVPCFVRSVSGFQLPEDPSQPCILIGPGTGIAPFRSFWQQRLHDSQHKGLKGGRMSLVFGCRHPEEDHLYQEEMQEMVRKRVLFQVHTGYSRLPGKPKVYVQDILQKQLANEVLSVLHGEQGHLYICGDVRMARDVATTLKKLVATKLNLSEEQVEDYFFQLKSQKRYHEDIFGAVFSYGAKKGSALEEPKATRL
In words: Inhibition of mouse iNOS expressed in HEK293 cells assessed as inhibition of nitric oxide production after 18 hrs using 2,3-diaminonaphthalene by fluorescence assay. It is filed as cell-based. In short, it runs like this:
as §2

Data set [22] deals with Mus musculus. As to the kind of experiment: Inhibition of LPS-induced iNOS activation in BALB/c mouse assessed as plasma nitrate levels administered via oral gavage before LPS challenge measured after 6 to 8 hrs using 2,3-diaminonaphthalene by fluorescence assay. It is filed as functional. A digest of the protocol:
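Male BALB/c mice dosed by oral gavage (90% PEG/5% Tween 80/5% PVP + 0.5% w/v CMC) immediately before LPS (10 mg/kg ip in 0.9% NaCl). Mice killed at 6 h. EDTA plasma analysed for nitrate and drug levels; nitrite measured by DAN fluorescence.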

The nature of data set [23]: Half life in mouse at 3 mg/kg, iv and 10 mg/kg, po. Particulars: in vivo.

Nitric oxide synthase 1, sequence (P29475 whole entry): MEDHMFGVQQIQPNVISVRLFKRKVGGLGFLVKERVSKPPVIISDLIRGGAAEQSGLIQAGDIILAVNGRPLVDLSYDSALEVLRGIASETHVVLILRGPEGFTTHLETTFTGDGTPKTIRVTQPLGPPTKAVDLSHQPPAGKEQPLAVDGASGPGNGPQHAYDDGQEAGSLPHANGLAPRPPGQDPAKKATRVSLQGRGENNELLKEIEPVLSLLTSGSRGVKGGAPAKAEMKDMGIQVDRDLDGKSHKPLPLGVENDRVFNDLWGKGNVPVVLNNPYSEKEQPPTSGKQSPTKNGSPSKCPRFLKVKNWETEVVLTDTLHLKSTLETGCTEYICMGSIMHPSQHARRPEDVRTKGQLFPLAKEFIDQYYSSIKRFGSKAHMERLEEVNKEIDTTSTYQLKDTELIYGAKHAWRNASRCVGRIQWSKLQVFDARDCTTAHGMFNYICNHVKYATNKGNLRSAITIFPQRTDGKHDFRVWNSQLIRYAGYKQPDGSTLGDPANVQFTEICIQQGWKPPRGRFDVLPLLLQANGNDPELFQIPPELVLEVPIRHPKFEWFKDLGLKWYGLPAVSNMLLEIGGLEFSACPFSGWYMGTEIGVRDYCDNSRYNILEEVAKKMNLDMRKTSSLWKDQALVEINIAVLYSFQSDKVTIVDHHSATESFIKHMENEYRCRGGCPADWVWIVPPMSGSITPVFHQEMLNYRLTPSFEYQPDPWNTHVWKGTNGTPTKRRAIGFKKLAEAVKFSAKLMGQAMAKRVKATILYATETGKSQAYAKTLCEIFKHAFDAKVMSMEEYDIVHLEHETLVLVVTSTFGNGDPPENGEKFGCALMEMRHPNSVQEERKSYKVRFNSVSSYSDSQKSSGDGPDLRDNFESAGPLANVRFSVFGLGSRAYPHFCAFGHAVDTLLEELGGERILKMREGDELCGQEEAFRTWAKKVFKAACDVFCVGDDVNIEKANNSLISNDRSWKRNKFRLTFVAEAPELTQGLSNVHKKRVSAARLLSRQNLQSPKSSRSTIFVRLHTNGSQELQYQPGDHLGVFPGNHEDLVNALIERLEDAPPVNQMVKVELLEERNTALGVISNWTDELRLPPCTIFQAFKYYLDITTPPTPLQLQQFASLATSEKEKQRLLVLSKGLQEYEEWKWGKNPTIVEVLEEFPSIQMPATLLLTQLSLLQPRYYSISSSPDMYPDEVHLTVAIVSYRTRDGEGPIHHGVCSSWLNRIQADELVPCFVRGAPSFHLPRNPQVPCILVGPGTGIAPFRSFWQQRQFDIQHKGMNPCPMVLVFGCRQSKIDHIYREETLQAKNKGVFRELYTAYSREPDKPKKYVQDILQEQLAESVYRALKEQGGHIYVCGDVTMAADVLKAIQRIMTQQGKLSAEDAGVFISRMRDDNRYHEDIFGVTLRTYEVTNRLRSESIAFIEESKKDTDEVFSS

Consider `CN1CC[C@]23c4c5ccc(O)c4O[C@H]2[C@@H](O)C=C[C@H]3[C@H]1C5`, for which the outcome in data set [1] was Active.
As usually defined, the half-life is the time in which the quantity being followed falls by half. The Cmax is the peak of the concentration-time curve. By AUC is commonly meant concentration integrated over time. Broadly, the bioavailability is the share of a dose that reaches the circulation, judged against a reference dose that is usually intravenous. On to `Cl.O=c1cc(Cn2c(C3CCC3)nc3nccnc32)c2ccc(F)c(F)c2[nH]1`, for which the clearance in data set [2] is 6 mL/min/kg. Further, the half-life in [3] was 13 h; in [7] it was 9 h. Besides, the Vd in data set [4] is 3 L/kg. The highest level in data set [5] (Cmax) was 3300 ng/mL. Besides, in data set [6], the exposure (AUC) was 18000 ng·h/mL. In addition, the bioavailability in data set [8] was 63%.
In the case of `CC(C)Cc1nc2nccnc2n1Cc1cc(=O)[nH]c2c(F)c(F)ccc12.Cl`, in data set [2], the clearance is 18 mL/min/kg. Further, the half-life in data set [3] was 21 h; in [7], 15 h. Also, the Vd in data set [4] was 19 L/kg. The peak concentration (Cmax) in data set [5] stood at 210 ng/mL. In data set [6], the AUC came to 3200 ng·h/mL. The bioavailability in data set [8] is 59%.
The term EC50 denotes the concentration that produces a half-maximal response. By ED50 is commonly meant the dose at which the effect has come halfway, by size or by number of responders. `CC(C)c1nc2ccccc2n1Cc1cc(=O)[nH]c2c(F)c(F)ccc12` came in with a clearance in [9] of 5.9 mL/min/kg. Also, in data set [10], the Vd was determined as 0.7 L/kg. The compound also yielded a Cmax in data set [11] of 14000 ng/mL. Also, the AUC in data set [12] turned out to be 19300 ng·h/mL. In addition, the half-life is 2.6 h in [13] and 2.1 h in [23]. Also, in data set [14], the bioavailability turned out to be 58%. The EC50 in [15] stood at 800 nM; in data set [16], 650 nM; in data set [17] it was 11300 nM; in data set [21], 4400 nM. Besides, the t1/2 in [18] was > 2 h. Further, the figures for the Ratio EC50 in data set [19] and in data set [20] were 14 and 0.8, respectively. Also, the ED50 in [22] was 6 mg/kg.
